Data set [1] can be described thus: Cytotoxicity against human iPSC-derived neurons assessed as effect on cell-rounding. Format: tissue-based. The conditions noted are these: induced pluripotent stem cell-derived neuron.
The subject of data set [2] is HEK293. Kind of data set: Cytotoxicity against HEK293 cells assessed inhibition of cell proliferation up to 100 uM after 24 hrs by MTT assay. Format: cell-based. The conditions noted are these: human, hek293, 24 h. The method, boiled down:
(§1)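 HEK293T cells in DMEM with 10% FBS and 1% Pen Strep were seeded at 5,000 cells/well and left 24 h at 37 °C, 5% CO2. Compounds were then added as 2-fold dilutions from 100 to 3.13 μM (1% DMSO) for 24 h. MTT was added for 4 h, and formazan was dissolved in acidified isopropanol. A570 was read with 630 nm background subtracted, normalized to DMSO control, and fitted with a four-parameter curve for IC50.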
Background: Tetrazolium dyes change colour on reduction, which living cells bring about.

Data set [3] in a line: Cytotoxicity against human iPSC-derived neurons assessed as decrease in SNAP25 signal. Format: tissue-based. The following applies: induced pluripotent stem cell-derived neuron.
The subject of data set [4] is HEK293. Kind of data set: Cytotoxicity against HEK293 cells assessed inhibition of cell proliferation after 24 hrs by MTT assay. The class given is cell-based. The conditions noted are these: Homo sapiens, HEK293, 24 h. The method in brief:
as §1

Turning to `CS(=O)(=O)SCCCNC(=O)CC(CC(=O)NO)c1ccc(Cl)cc1Cl` (configuration not stated), the Activity result in data set [1] is reported as “Toxic”; in the data set with HEK293 [2], “Non-Toxic”; in data set [3], “Toxic”.
The IC50 is the midpoint of a concentration-inhibition curve. As for `CS(=O)(=O)SCCCCCCN(O)C(=O)/C=C/c1ccc(Cl)cc1Cl`, the IC50 with HEK293 [4] is 60 µM. Moreover, the Activity entry in data set [1] and in data set [3] was “Non-Toxic” in each case.
Consider `CS(=O)(=O)SCCCCCCNC(=O)CC(CC(=O)NO)c1ccc(Cl)cc1Cl` (configuration not stated), for which the Activity result in data set [1] and in data set [3] was “Toxic” throughout.
With `CS(=O)(=O)SCCCCNC(=O)CC(CC(=O)NO)c1ccc(Cl)cc1Cl` (configuration not stated), the Activity entry in data set [1] and in data set [3] was “Toxic” in each case.
`CS(=O)(=O)SCCCCCN(O)C(=O)/C=C/c1ccc(Cl)cc1Cl`: the Activity result in data set [1] and in data set [3] was “Non-Toxic” in each case.
With `CS(=O)(=O)SCCCCCCCN(O)C(=O)/C=C/c1ccc(Cl)cc1Cl`, the Activity entry in data set [1] and in data set [3] was “Non-Toxic” in each case.
Consider `CCCCCNC(=O)CC(CC(=O)NO)c1ccc(Cl)cc1Cl` (configuration not stated), for which the Activity result with HEK293 [2] is recorded as “Non-Toxic”.
In the case of `CS(=O)(=O)SCCCCCNC(=O)CC(CC(=O)NO)c1ccc(Cl)cc1Cl` (configuration not stated), the Activity entry in data set [1] and in data set [3] was “Toxic” each time.

These data come from ChEMBL document CHEMBL4665791 (J Med Chem, 2020).
